Assay results from different studies.
Compare with care: the assays were run in different laboratories.
Target: Serine/threonine-protein kinase Sgk1 (SGK1, Homo sapiens, UniProt O00141)
Residues used in one study (O00141 1-431): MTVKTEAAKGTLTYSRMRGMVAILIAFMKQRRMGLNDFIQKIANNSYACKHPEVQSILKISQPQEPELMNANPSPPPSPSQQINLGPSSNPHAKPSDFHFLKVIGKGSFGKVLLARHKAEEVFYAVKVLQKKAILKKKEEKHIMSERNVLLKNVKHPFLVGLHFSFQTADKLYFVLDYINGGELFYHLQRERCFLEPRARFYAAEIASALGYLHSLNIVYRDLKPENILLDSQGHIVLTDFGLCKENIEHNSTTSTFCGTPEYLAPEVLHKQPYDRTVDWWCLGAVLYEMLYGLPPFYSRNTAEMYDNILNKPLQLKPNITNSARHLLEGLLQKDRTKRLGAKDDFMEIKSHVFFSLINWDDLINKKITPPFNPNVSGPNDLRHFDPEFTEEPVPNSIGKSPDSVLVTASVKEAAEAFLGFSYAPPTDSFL

Structure (SMILES) | test | conditions | endpoint | result
FC(F)(F)Oc1cccc(-c2cnc3ccc(-c4ccncc4)nn23)c1 | enzyme activity, inhibitor, radiometric | 5 µM | activity vs control | 108%
CCCOc1ccc(OC)c(F)c1C(=O)c1ccc(C(=O)N[C@@H]2CNC[C@H]2NC(=O)c2ccc3[nH]ncc3c2)cc1 | enzyme activity, inhibitor | 0.1 µM | remaining activity | 64%
N#CCCc1ccc2c(c1)-c1[nH]c3ccc([N+](=O)[O-])cc3c1CC(=O)N2 | cell-free assay | 0.5 µM | remaining signal | 87.9%
Nc1nc(NC2CCCCC2)sc1C(=O)c1ccccc1 | enzyme activity, inhibitor | 10 µM | remaining activity | 81%
CN(C)C1CCN(CC#Cc2nn(C3CCCC3)c3nc(NCc4ccccc4)ncc23)C1 (stereo not drawn) | enzyme activity, inhibitor, FRET | 10 µM | inhibition | 20%
CC(C)(C)c1nc(-c2cccc(NS(=O)(=O)c3c(F)cccc3F)c2F)c(-c2ccnc(N)n2)s1 | enzyme activity, inhibitor, radiometric | 1 µM | remaining activity | 75%
CNC(=O)c1cc(Oc2ccc(NC(=O)Nc3ccc(Cl)c(C(F)(F)F)c3)cc2)ccn1 | enzyme activity, inhibitor | 0.3 µM | inhibition | -15%
O=C1Nc2ccc(Cl)cc2C1=Cc1cc(Cl)c(O)c(Cl)c1 | cell-free assay | 0.5 µM | remaining signal | 91.3%
O=C1CCc2cc(Nc3cc(OC4CCOCC4)c([N+](=O)[O-])cc3Cl)ccc2N1 | cell-free assay, competition with immobilised ligand | 1 µM | remaining binding | 100%
O=C(Nc1cnn(-c2csc(C(=O)NC3COC3)c2)c1)Nc1c(F)cccc1Cl | enzyme activity, inhibitor | 5 µM | remaining activity | 95.4%
Cc1nc(C2CCN(C(=O)c3ccc(OC(F)(F)F)cc3N)CC2)c2ncc(N3CCN(C)CC3)cc2n1 | cell-free assay, competition with immobilised ligand | 1 µM | remaining binding | 100%
Cc1ccc(Nc2nccc(N(C)c3ccc4c(C)n(C)nc4c3)n2)cc1S(N)(=O)=O | enzyme activity, inhibitor | 0.3 µM | inhibition | -14%
CO[C@@H](C)c1c(Nc2ccc([C@@H](N(C)C(=O)C3CCS(=O)(=O)CC3)C(F)(F)F)cc2)cnc2cc(Cl)nn12 | cell-free assay, competition with immobilised ligand | 1 µM | remaining binding | 89%
COc1cc2ncnc(Nc3ccc(Oc4ccccc4)c(C)c3C)c2cc1OC | enzyme activity, inhibitor | 1 µM | inhibition | 0%
COc1cc(/C=C/C(=O)CC(=O)/C=C/c2ccc(O)c(OC)c2)ccc1O | enzyme activity, inhibitor | 1 µM | activity vs control | 82%
Nc1ncnc2occ(-c3ccc(NC(=O)Nc4cc(C(F)(F)F)ccc4F)cc3)c12 | cell-free assay, inhibitor | 20 µM | remaining signal | 10%
C[C@@H]1CN(c2cc(-c3n[nH]c4ccc(OC5(C)CC5)cc34)ncn2)C[C@H](C)O1 | cell-free assay, competition with immobilised ligand | 0.1 µM | remaining binding | 89%
Cc1cc(NC(=O)c2cccc3cc(-c4cccc5[nH]nc(N)c45)ccc23)ccc1F | enzyme activity, inhibitor | 0.1 µM | activity vs control | 87%

Structure (SMILES) | test | conditions | endpoint | result
CN(C(=O)c1ccccc1)c1cc(N(C)c2ccc3c(c2)CCc2ccc(C(=O)NCCN4CCOCC4)cc2C3=O)ccc1F | cell-free assay, competition with immobilised ligand | 1 µM | remaining binding | 100%
CCN(CC)c1ccc(C2=NNC(=O)CC2C)cc1[N+](=O)[O-] (stereo not drawn) | enzyme activity, inhibitor | 10 µM | remaining activity | 100%
Cc1sc(C(=O)NC2COC2)cc1-n1cc(NC(=O)Nc2c(F)cccc2Cl)cn1 | enzyme activity, inhibitor | 10 µM | remaining activity | 115%
CNc1cccc2cc(C(=O)Nc3ccc(C(=O)O)cc3)c(=O)[nH]c12 | enzyme activity, inhibitor | 10 µM | inhibition | 8.2%
Cn1c(=O)n(-c2ccc(C(C)(C)C#N)cc2)c2c3cc(-c4cnc5ccccc5c4)ccc3ncc21 | enzyme activity, inhibitor | 10 µM | remaining activity | 98%
O=[N+]([O-])c1cccc2[nH]c(CNc3nc(N4CCOCC4)nc4c3ncn4-c3ccsc3)nc12 | binding, competition with immobilised ligand | 10 µM | binding vs control | 57%
COc1cc(-c2cn(C3CCc4ccccc4N(CC(F)(F)F)C3=O)nn2)ccc1-n1ccc(C)n1 (stereo not drawn) | cell-free assay, competition with immobilised ligand | 1 µM | remaining binding | 88%
CNCc1ccc(-c2cc(-c3nc(-c4ccc(S(=O)(=O)C(C)C)cc4)cnc3N)on2)cc1 | enzyme activity, inhibitor | 0.4 µM | inhibition | 0%
CSc1cccnc1N1CCN(Cc2nc3ccccc3[nH]2)CC1 | cell-free assay, competition with immobilised ligand | 1 µM | remaining binding | 82%
CC/C(=N\NC(=O)NCc1cccc(O)c1)c1ccc(O)c(C)c1O | enzyme activity, inhibitor | 0.1 µM | inhibition | 75.4%
COc1cc(Nc2cnc(C#N)c(O[C@H](C)CN(C)C)n2)ncc1-c1cnn(C)c1 | enzyme activity, inhibitor, radiometric | 10 µM | remaining activity | 22%
CC(C)(C)C(=O)c1sc(NC2CCCCC2)nc1N | enzyme activity, inhibitor | 10 µM | remaining activity | 91%
CCCS(=O)(=O)Nc1ccc(F)c(C(=O)c2c[nH]c3ncc(-c4ccc(Cl)cc4)cc23)c1F | enzyme activity, inhibitor | 1 µM | inhibition | < 10%
CSc1nc(C)c(-c2ccnc(Nc3ccc(N4CCOCC4)cc3)c2)[nH]1 | enzyme activity, inhibitor | 10 µM | inhibition | 34.8%
CCN(CC)CCNC(=O)c1c(C)[nH]c(/C=C2\C(=O)Nc3ccc(F)cc32)c1C | enzyme activity, inhibitor | 10 µM | inhibition | 86%
COc1cc(Cl)c(C(=O)N[C@@H](CN[C@H]2CC[C@@H](N)CC2)Cc2ccc(C#N)cc2)cc1-c1ccc(CN[C@H](C)c2ccc(C)cc2)o1 | enzyme activity, inhibitor | 1 µM | remaining activity | 94%
CC(=O)C1=C(C)N(c2cccc(C(F)(F)F)c2)C(=O)N[C@@H]1c1ccc(C#N)nc1 | cell-free assay, competition with immobilised ligand | 1 µM | remaining binding | 100%
Cc1ccc(NC(=O)c2ccc(C)c(C(F)(F)F)c2)cc1C#Cc1nn(C2CCC(O)CC2)c2ncnc(N)c12 (stereo not drawn) | cell-free assay | 10 µM | remaining signal | 90%
